# Measured values pooled from the literature.
# Each line is one published result; the experiments were not run side by side.
# Target: Serine/threonine-protein kinase Sgk3 (SGK3, Homo sapiens, UniProt Q96BR1)
# Sequence (Q96BR1 1-496, as in one of the studies): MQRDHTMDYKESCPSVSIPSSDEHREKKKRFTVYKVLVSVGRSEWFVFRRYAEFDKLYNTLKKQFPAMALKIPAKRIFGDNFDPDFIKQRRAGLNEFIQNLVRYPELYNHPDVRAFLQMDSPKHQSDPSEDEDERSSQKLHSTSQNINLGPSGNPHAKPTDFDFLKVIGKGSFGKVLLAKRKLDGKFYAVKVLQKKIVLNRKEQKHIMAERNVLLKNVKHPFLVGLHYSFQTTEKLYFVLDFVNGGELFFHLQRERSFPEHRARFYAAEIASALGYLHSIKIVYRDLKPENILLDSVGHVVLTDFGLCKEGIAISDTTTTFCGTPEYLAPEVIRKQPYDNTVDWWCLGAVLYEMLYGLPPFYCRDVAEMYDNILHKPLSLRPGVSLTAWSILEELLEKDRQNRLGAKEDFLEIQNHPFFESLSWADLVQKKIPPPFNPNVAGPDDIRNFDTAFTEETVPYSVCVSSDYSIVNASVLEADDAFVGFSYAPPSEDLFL
SMILES,effect on,technique,concentration,remaining binding [%]
N[C@H]1CCN(c2nccc(-c3cnn4ncccc34)n2)C1,binding,,1 µM,100
O=C(c1ccc(Nc2ncc(Cl)c(-c3ccc(Cl)s3)n2)cc1)N1CCC(N2CCCC2)CC1,binding,competition with immobilised ligand,1 µM,4.7
C[C@H](c1cccc(C#N)c1)n1cc(Cl)cc(C(N)=O)c1=N,cell-free assay,competition with immobilised ligand,1 µM,80
O=C(Nc1c[nH]nc1C(=O)NC1CCNCC1)c1cc(F)cc(F)c1,binding,competition with immobilised ligand,1 µM,100
COc1cccc(CNC(=O)c2nc3scc(COCc4ccc(C(=O)O)cc4)c3c(=O)[nH]2)c1,cell-free assay,competition with immobilised ligand,1 µM,69.2
O=C(c1ccc(Nc2ncc(Cl)c(-c3cc4ccccc4s3)n2)cc1)N1CCC(N2CCCC2)CC1,binding,competition with immobilised ligand,1 µM,5.6
Cc1noc([C@H]2C[C@@H](c3ccc(C(F)(F)F)cc3)CN(C(=O)N3CCS(=O)(=O)C3)C2)n1,cell-free assay,competition with immobilised ligand,1 µM,100
CNC(=O)[C@@H]1CC[C@@H](n2c(-c3ccc4cnccc4c3)nc3ccc(C(=O)NCc4cccc(C(N)=O)c4)cc32)C1,binding,competition with immobilised ligand,1 µM,82
COc1ccnn2ncc(-c3ccnc(N(C)C)n3)c12,binding,,1 µM,95
CS(=O)(=O)c1cc(C2(NC(=O)c3cncc4c3cnn4-c3ccc(F)cc3)CC2)ccn1,cell-free assay,competition with immobilised ligand,1 µM,100
CN(c1nccc(-c2cnn3ncccc23)n1)C1CC1,binding,,1 µM,99
Cc1c(NC(=O)c2cc(C(N)=O)nc3cc(F)ccc23)c(C(F)(F)F)nn1Cc1ccc(C(C)(C)C)cc1,cell-free assay,competition with immobilised ligand,1 µM,94
FC(F)(F)Oc1cccc(-c2cnc3ccc(-c4ccncc4)nn23)c1,binding,competition with immobilised ligand,5 µM,70
Cc1cnn2ncc(-c3ccnc(N(C)C)n3)c2c1,binding,,1 µM,100
O=C(NCCCN1CCOCC1)c1ccc(Nc2ncc(Cl)c(-c3ccc(Cl)s3)n2)cc1,binding,competition with immobilised ligand,1 µM,45
COCCOc1nc(-c2ccc(Cl)nc2)nc2c1CN(C(=O)c1ncn3ccccc13)CC2,cell-free assay,competition with immobilised ligand,0.1 µM,100
c1cnn2ncc(-c3ccnc(N4CCC45COC5)n3)c2c1,binding,,1 µM,71
COc1ncc2cc3ccccc3nc2c1C#N,cell-free assay,competition with immobilised ligand,5 µM,100
COc1cnc(Nc2cccc(S(N)(=O)=O)c2)nc1N1CCN(c2ccccc2)CC1,binding,competition with immobilised ligand,1 µM,72
F[C@@H]1CCN(c2nccc(-c3cnn4ncccc34)n2)C1,binding,,1 µM,89
c1cncc(-c2cccc(Nc3nccc(NC4CCCCC4)n3)c2)c1,binding,competition with immobilised ligand,10 µM,58
